Assay results published in the EternaBench riboswitch data.

System: MS2 coat protein
Test: apparent Kd, MS2 coat protein; higher = weaker binding; RNA-MaP array; FMN 200 µM where present
Summary of the method: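 Green signal from SNAP-549-labelled MS2 coat protein was normalised to red-channel RNA signal and to the median Fmax of control clusters. The protein was titrated from 0.7 or 1.5 nM, doubling to 3 µM, without and then with constant ligand, over designs transcribed by stalled E. coli RNA polymerase on Illumina sequencing-chip clusters, in 100 mM Tris-HCl pH 7.5, 80 mM KCl, 4 mM MgCl2, BSA, DTT, yeast tRNA and Tween-20. The apparent Kd is the median of filtered per-cluster binding-curve fits.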

[1] = designed as: OFF switch for flavin mononucleotide, no ligand
[2] = ligand present: flavin mononucleotide, designed as: OFF switch for flavin mononucleotide
[3] = designed as: ON switch for flavin mononucleotide, no ligand
[4] = ligand present: flavin mononucleotide, designed as: ON switch for flavin mononucleotide

Sequence	apparent Kd [1] [nM]	apparent Kd [2] [nM]	apparent Kd [3] [nM]	apparent Kd [4] [nM]
UGUUCUAUGUAGAAGGCCCAUAUCUGUUUUUAGGGAGGAUAUACAUGAGGAUCACCCAUGUGUAGAGCUGGUGGACUGGUCAGC	13.7	40.1	–	–
UACAUGAGGAUCACCCAUGUUUUGUCGUGUAUGGUAUUUAUCUAGGAUAUCAAUUGAGUUAUUUAUGAGAAGGAGAAUAUUAAU	41.7	44	–	–
UGGUACAUCGGAGGAUAUCGUGUGUAAACAUGAGGAUCACCCAUGUCGUACGAGAGUACGUAGAUCGAGAAGGCCGAUGUACCU	–	–	17.2	14.7
CCUCCACAUGAGGAUCACCCAUGUCAGGAUAUCGUGUGUUUUUUUUCGGUCGUGCGUGCGAGAAGGGACGUCUU	25.9	29.7	–	–
UUCCUGUCAGGAUAUGACUAGAUGCACGAAAGUGUUUUUAGUUAGAAGGGACAUGAGGAUCACCCAUGUAGUCC	24.1	40	–	–
CGUAGGAUCCAGAAGGCAUGAAACAUGAGGAUCACCCAUGUGAAACACAUGAGGAUAUGGAUCCUACGAAAAGUGCGAAAGCAC	–	–	4.32	4.48
GUCGGAAACGACAAAAGUAGCAUACGAGAAGGCUGAUCCAAGACAUGAGGAUCACCCAUGUAGUUAGAGGAUAUUGGAUGCUAC	–	–	63.8	10.7
GGGUCAACAUGAGGAUCACCCAUGUAGGAUAUCGCUAUUGUAAUCAUGAAACAUGAUUACAAUAGCGAGAAGGACAUAUGCGGG	42	74.1	–	–
GUUACACAUGAGGAUCACCCAUGUAAGGAUAUGCUGCGGUCGCGAAAACGUGACUGCAGCAGAAGGUACACAUG	119	121	–	–
GGAACUCAUGUAGGAUAUGCAUGGCGAAGCUACGCAGAAGGACAUGAGGAUCACCCAUGUUCUAGCGUCUGAGUACAGAUGCAA	126	178	–	–
UCCCUAAGGCGGACCGACCAUACAUGAGGAUCACCCAUGUCGAGAAGGUGCUCACGGGUGGGUGGCAAGGAUAUCGGGUCGGAA	–	–	69.8	36.5
ACGAUGUCAGGAUAUCGAUCACGGGUCUGAAGACACGUGUUUGAGAAGGGACAUGAGGAUCACCCAUGUGUCUC	122	314	–	–
ACACUACAUGAGGAUCACCCAUGUCAGGAUAUCGAUAUCACAACUCAUCAACCUCACUCGAGAAGGGACACAUA	24	23.8	–	–
CGUGCGUAUGUGAGGAUAUGCUGGUCCUUGGAUCGGCAGAAGGCACAUGAGGAUCACCCAUGUGGUGUCGUACU	238	32.4	–	–
AGUGUCAUCGAGAAGGCCUCAUUAACAUGAGGAUCACCCAUGUAAUAUGGGAGGAUAUCGAUGAUACAGCUACGUUUCGUAGCA	–	–	216	55.2
GCACGGCAUGUAGGAUAUGCAUAGCAUUGCUAUGCAGAAGGACAUGAGGAUCACCCAUGUAUGUAUUCCAUACAUUUCCCGUGC	5.5	7.65	–	–
ACGCUUUGGGAGAAGGUACUUUAAAAUUUUUCCACAUGAGGAUCACCCAUGUAAGGAUAUCCCAUCGUUAAAUAUUCUACAGCA	8.98	7.26	–	–
CAGUACUGAGGAUAUACAUGAGGAUCACCCAUGUGUUCCAGCUAGGAAACUAGCAAAAGUAGAAGGCAGUUCUG	20.2	182	–	–
CCGGAUAUGCAGGAUAUCGAAUCGGAAACGAUUCGAGAAGGGUAUACAUGAGGAUCACCCAUGUGUCCUACCGG	24.9	31.6	–	–
UAGAAGUCAGGAUAUCCAUGGCGGCACUUGCGUGGUGGCGUGGAGAAGGGACAUGAGGAUCACCCAUGUAAAGC	48.7	37	–	–
UGUCGGAGCAGAGGAUAUUACAUGAGGAUCACCCAUGUAUGAACCAGUAGCUGGAAACAGCAAUGUAAGAAGGCUGCUCCGACA	10.9	91.3	–	–
GCCAUCGCAUGAGGAUAUGCUCCGGUUUCCGGAGCAGAAGGCAUGUCAUAAGACAUGAGGAUCACCCAUGUAGCUAAGAUGGCA	–	–	307	11.9
GGCCCGGGAGGAUAUACAUGAGGAUCACCCAUGUGCGGGCCCGGGAUCCCGGGCCCGUGUAGAAGGCCCGGGCC	13.4	16.5	–	–
UAUAUACAUGAGGAUCACCCAUGUAAGGAUAUGCAUUAUUAUUAUUAUUAUUAUUAUAGCAGAAGGUACAAUAU	32.1	31.3	–	–
UAUGCGAGAGGAUAUACAUGAGGAUCACCCAUGUGUCCGACACAAUUCAGUUGCAUAUGUAGAAGGCUUGCGAC	14.4	19.6	–	–
CCCGUGUGAGGAUAUCGUUCGCUUGGCGUUUGUCGGGUGGGCGAGAAGGUACAUGAGGAUCACCCAUGUGCGGG	172	422	–	–
ACCUUACAUGAGGAUCACCCAUGUCAGGAUAUCUCGGGCGACCGAGGGCCGGCCGCCCAGAGAAGGGACGAGGA	12.5	13.9	–	–
AAACACAAACAUGAGGAUCACCCAUGUUAUGAAAAUACUGGGAGAAGGGCGAUUGCAAAGCAAUCGCAGGAUAUUCGUAUUGUG	–	–	76.7	16.1

Sequence	apparent Kd [1] [nM]	apparent Kd [2] [nM]	apparent Kd [3] [nM]	apparent Kd [4] [nM]
CUUCUGUGAGGAUAUUGACCAGUAGCUGACCUAGUACUGGAUGAGAAGGCACAUGAGGAUCACCCAUGUGGCAC	19.5	104	–	–
AAUAAUCAGUAAGGAUAUACUAGCGAUUAGCUUGUAGAAGGUACAGUCUUAUGUAUAACAUGUUAACAUGAGGAUCACCCAUGU	–	–	62.9	33.3
GAGUGGAAGGCCGCUACAUGAGGAUCACCCAUGUGCUAAGCACAGGAUAUCGCGCUAGCCCGGCGCGAGAAGGGUGACGGCCUG	–	–	674	339
CGCAAUAUACAGAAGGAGUUAUUGAGAGGUUUACUAGGAUAUGUUCACAUGAGGAUCACCCAUGUCAUAUGGUUUUUUAUUGCG	13.6	11.4	–	–
GUACAGUAGUGAGGAUAUACGAGAUCGAUAGAUCGGCGAUCCAUUUAUACAUGAGGAUCACCCAUGUAGAAGGCACUUCUGUAC	5.73	61.7	–	–
UUGCUCGUGUGAGGAUAUGCCGCCGUUUCGGCUGCAGAAGGUACUUUAAUACAUGAGGAUCACCCAUGUCUCUGUUGUUUCGUG	–	–	26.5	26.9
CUCUUGGCAGGAUAUGCUUUUUUAGACAUGAGGAUCACCCAUGUGAUGAAUAUUGGGUUCGCAGAAGGGCCUGAAU	54.1	48.3	–	–
UGGUAUUAGGGAGGAUAUGGGAAGAUACAUGAGGAUCACCCAUGUUUAAGAAUGCCGAGAGGCAACUAGAAGGCCCUAGUACCU	–	–	500	20.3
GUGGCUAGUGCAGGAUAUUGGCGCGUGUAGUGUCGAGAAGGGCACAUGAGGAUCACCCAUGUGAUCAAUCACUGCUAAGGCCGC	7.04	7.31	–	–
GUACUACAUGAGGAUCACCCAUGUCAGGAUAUGUGAAUUUCAUCAAAAGAUGAAAUUCGUAGAAGGGACAGUAC	22.2	29.4	–	–
AUCCGGCGUGUAGGAUAUGGAAAAGAUUAGAAACCAGAAGGACAUGAGGAUCACCCAUGUACAUGUAAACAGUCAUCACCGGAA	12.2	35.1	–	–
ACAUACUUUCGAGGAUAUCGGUGAUAAUUUUUACGAGAAGGCGAUAAAAGAUAUAAUCUUAUAGACAUGAGGAUCACCCAUGUA	–	–	30.5	26.4
AAGAAGAACGCAGGAUAUCUCACCCAUGUAAGAAGAGAAGGGCGACAUGAGGAUCACCCAUGUCAACAUGAGGAUCACCCAUGU	59.6	88.9	–	–
AGAGUGAUUACCUCGGUCCCACAUGAGGAUCACCCAUGUAACAAGGAUAUCGCUCCAAAUGGAAGUGAGAAGGUGUCUCAUGUC	27.8	42.2	–	–
GCCUUAUCCGUCAGGAUAUACAGCCGUUAGUUGUUGUAGAAGGGACAUGAGGAUCACCCAUGUACGUACCAUUG	18.7	30.7	–	–
GGUACCAACACAGGAUAUCCUAUCCUUUGGGUAGGAGAAGGGUGAAACAUGAGGAUCACCCAUGUGGUGCCAGGGCGUGAGCCC	–	–	1230	206
UUGGUUGUCGUAGGAUAUGGAGGAGAUUCCUACAUGAGGAUCACCCAUGUUCGCAUGGAAGAAGGCCAGAAGGACGAUGACCAU	–	–	80.5	62
AACAUGAGGAUCACCCAUGUCCCACCAGAAGGCUGGCGGUGGUGGUAAAGGCCACGACAAAUAACAGAGGAUAUGGUGAAUGCA	–	–	84.6	18.8
UUAUACGUUGAGGAUAUGCGAAUUAGUAUAGUUGCAGAAGGCGAUACAUGAGGAUCACCCAUGUUUAUGGGCAU	194	341	–	–
GUACCUUAUGAGAAGGCGGUCAUGAAACAUGAUCGAGGAUAUCAUGUAAACAUGAGGAUCACCCAUGUAUGGGUAUUAUGGUAG	–	–	70.2	13.8
AGUUCACAUGAGGAUCACCCAUGUCAGGAUAUCGACUGAACAGCUUCGGCUGUUCAGUCGAGAAGGGACAAUUA	46.5	104	–	–
UGAUAACAUGUAGGAUAUGCAGCAUUGACCAUUGCAGAAGGACAUGAGGAUCACCCAUGUACCGAUACAAUGGGAUCACGCAAU	15.3	18.5	–	–
GACACUAUGUUUGUCAGAUAGAGAGAGGAUAUGGCUCAUGAGACAUGAGGAUCACCCAUGUAUAAUCAGAAGGCUCGAGUACGA	–	–	11.5	9.17
UCAAGUAUGUAGGAUAUCGAUGUCCUUGGACAUCGAGAAGGACGUACAUGAGGAUCACCCAUGUAACUUGCAUG	219	278	–	–
GUCAUUAAACAGAAGGUGUAGUACAUGAGGAUCACCCAUGUAUAACUAACUAAAUUUGUAAUUAACAAGGAUAUGUACUAAUCG	–	–	6.58	6.63
UGUUGUAUUACAGGAUAUCUAGUAUUUUUAUUAAGAGAAGGGUAUUCACAUGAGGAUCACCCAUGUAUAUACGAGGAAGUUGUG	–	–	42.4	42.4
AAGAAGUCAGGAUAUGCAUGGCGGGACUUGCGUCGUGGCGUGCAGAAGGGACAUGAGGAUCACCCAUGUGGAGU	155	241	–	–
